Screening results deposited in PubChem BioAssay by several laboratories.
A3A deaminase – inhibitors of human APOBEC3A DNA deaminase | P31941 | recombinant A3A, FAM/TAMRA ssDNA deamination fluorescence | inhibition, % at 20 µM | hit rate 0.41% among 330,000;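 active = at least 40% inhibition at 20 µM here, with at most 30% in a related deaminase screen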
Target sequence (P31941 whole entry, looked up): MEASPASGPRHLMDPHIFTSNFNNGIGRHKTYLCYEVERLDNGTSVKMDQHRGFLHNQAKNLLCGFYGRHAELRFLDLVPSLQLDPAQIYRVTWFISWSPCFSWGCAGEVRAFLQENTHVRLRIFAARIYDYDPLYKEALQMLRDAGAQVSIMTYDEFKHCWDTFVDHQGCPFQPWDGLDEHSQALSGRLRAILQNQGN
APOBEC3G inh – APOBEC3G (human) deaminase inhibition | AID 493012 | recombinant A3G, ssDNA deamination FAM/TAMRA fluorescence | hit rate 0.28% among 330,000 | inhibition, % at 20 µM | Q9HC16;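 active = inhibition of at least 40% at 20 µM, with no more than 30% in the related APOBEC3A deaminase screen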
PRMT1 FP inh – blocks human protein arginine methyltransferase 1; hit rate 1.3% among 370,000; recombinant PRMT1, activity-based probe fluorescence polarization; Q99873; AID 652257; inhibition, % at 2.79 µM;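 active = inhibition above about 21% made by adding two undisclosed values, limit read from the data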
Target sequence (Q99873 whole entry, looked up): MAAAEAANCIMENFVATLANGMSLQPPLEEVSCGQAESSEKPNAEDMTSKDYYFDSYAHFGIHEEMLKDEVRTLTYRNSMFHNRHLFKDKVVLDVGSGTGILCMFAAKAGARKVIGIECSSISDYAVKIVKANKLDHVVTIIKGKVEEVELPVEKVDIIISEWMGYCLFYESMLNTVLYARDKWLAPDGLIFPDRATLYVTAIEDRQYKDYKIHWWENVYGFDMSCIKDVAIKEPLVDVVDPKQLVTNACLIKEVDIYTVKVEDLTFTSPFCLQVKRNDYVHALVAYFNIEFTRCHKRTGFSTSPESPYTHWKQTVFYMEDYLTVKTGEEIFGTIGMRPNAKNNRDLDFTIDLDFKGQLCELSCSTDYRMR
ABHD5-PLIN5 inh – blocks binding of human ABHD5 to perilipin-5 | hit rate 0.78% among 360,000 | inhibition, % at 4 µM | Q00G26+Q8WTS1 | Split G. princeps luciferase complementation, luminescence, 4 h | AID 602281;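 active = inhibition above the mean inhibition across every tested compound plus 3 SD, cut at about 22% in these data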
HCV NS3 hel inh – inhibitors of Hepatitis C virus NS3 helicase; NS3 helicase DNA unwinding, Cy5 molecular beacon fluorescence; inhibition, % at 10.9 µM; hit rate 0.56% among 290,000;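 active = inhibition above the mean of all tested compounds plus 3 SD, set per campaign, cut at about 35% in these data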
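Assay system: hepatitis C virus NS3 helicase domain fragment enzyme. Also added: annealed dual-labelled DNA beacon duplex, ATP-started. Timing: 1 h reaction at 25 °C, ATP-initiated. Technique: Cy5 fluorescence at 0 and 60 min, beacon hairpin quenching. Evaluation: % inhibition of unwinding. Replication: one well per compound.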
core dimer inh – HCV core protein dimerization inhibition; inhibition, % at 5 µM; AID 1899; TR-FRET GST/Flag-core106 dimerization, 1536-well; hit rate 0.33% among 300,000;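 active = inhibition above the mean of all tested compounds plus 3 SD, set per screening campaign, cut at about 45% in these data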
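System: GST/Flag-tagged HCV core106 proteins. Incubation: compound-protein-antibody incubation 4 h at 22.5 °C. Technique: HTRF with 340 nm excitation, 617/671 nm emission. Medium: KF-containing HEPES buffer, pH 7.45, DTT, CHAPS, BSA. Read-out: inhibition (%) from 671 over 617 nm ratio. Also added: Eu(K)-anti-GST 90 ng/mL plus XL665-anti-Flag 1 µg/mL.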
A3G conf – confirmation of human APOBEC3G DNA deaminase inhibitors. shares compounds with APOBEC3G inh. recombinant A3G ssDNA deaminase, UDG/FAM-TAMRA fluorescence. inhibition, % at 20 µM. hit rate 72% among 890;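 active = inhibition reaching a set limit in any replicate at 20 µM, the limit being 80% of the first screen's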
UDG A3G counter – E. coli UDG inhibition in APOBEC3G counter-screen. inhibition, % at 20 µM. UDG counterscreen, FAM/TAMRA oligo fluorescence. 710 tested, under 10 active. shares compounds with APOBEC3G inh;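 active = compounds giving 40% or more inhibition at 20 µM in any one of the three replicates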;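 note: inhibitors lower the FAM signal released by uracil excision and alkaline cleavage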
Each line names hits and unclear results; the compound was inactive in the other large screens (follow-up assays come after a bar, where shown). Hits are enriched below; roughly 2.9% of the tested compounds scored in any of these assays.

Nc1nc(-c2cc3c(cc2Cl)OCCO3)cs1	APOBEC3G inh 52.0 | A3G conf inactive | UDG A3G counter inactive
O=C(Nc1n[nH]c(=S)s1)c1ccco1	APOBEC3G inh 82.7 | A3G conf 88.4 | UDG A3G counter inactive
O=C(CC(c1ccc(F)cc1)c1ccco1)Nc1nccs1 (centres undefined)	APOBEC3G inh 53 | A3G conf inactive
Cn1cccc1/C=N/n1c(-c2ccco2)n[nH]c1=S	APOBEC3G inh 44 | A3G conf 80 | UDG A3G counter inactive
Cn1c(-c2csc(-c3ccccc3)n2)n[nH]c1=S	APOBEC3G inh 45 | A3G conf 64 | UDG A3G counter inactive
CCCCCCCCN1C(=O)[C@@H](CC(=O)N2CCOCC2)C[C@@]2(C(=O)OC)C1=C[C@H](C(C)C)O[C@@H]2C1CC1	none (no result: A3A deaminase, APOBEC3G inh, ABHD5-PLIN5 inh, HCV NS3 hel inh, core dimer inh)
COc1cc(/C=N/n2c(COc3ccccc3)n[nH]c2=S)cc(Br)c1O	APOBEC3G inh 46.3 | A3G conf 70.4 | UDG A3G counter inactive
O=C(CN1CCN(c2ccccc2)CC1)NC(=O)NCc1ccco1	none
Cc1nn(Cc2ccc(C(=O)O)o2)c(C)c1[N+](=O)[O-]	APOBEC3G inh 54.4 | A3G conf inactive | UDG A3G counter inactive
C[C@@H]1CN([C@@H](C)CO)C(=O)CCCn2cc(nn2)CO[C@H]1CN(C)C(=O)Nc1cccc2ccccc12	none (no result: A3A deaminase, APOBEC3G inh, ABHD5-PLIN5 inh, HCV NS3 hel inh, core dimer inh)
O=C(O)c1ccc(/C=N/n2cc(-c3ccccc3)[nH]c2=S)cc1	APOBEC3G inh 58 | A3G conf 80 | UDG A3G counter inactive
Cc1nc(-c2cc(-c3ccc(Cl)cc3)no2)cs1	none
CC(=Nc1ccccc1)C1=C(O)COC1=O	none
Cc1ccc[n+](-c2[nH]c(=O)sc2/C=N/N=C(\[O-])CCn2c3ccccc3c3ccccc32)c1	none
NC(=O)c1c(NC(=O)C2CCCO2)sc2c1CCCC2 (centres undefined)	APOBEC3G inh 40 | A3G conf inactive
CC(C)(CO)NC(=O)c1ccc2nc(Cc3cccc(Cl)c3)oc2c1	none
COc1ccc2c3c(cccc13)N(C)N=C2C	APOBEC3G inh 45, PRMT1 FP inh 48 | A3G conf 40
Cn1nc(C2CC2)cc1NC(=O)C1(C)CCN1C(=O)CCc1ccccc1 (centres undefined)	none (no result: A3A deaminase, APOBEC3G inh, HCV NS3 hel inh, core dimer inh)
O=S(=O)(c1ccccc1)N(F)S(=O)(=O)c1ccccc1	APOBEC3G inh 46 (no result: HCV NS3 hel inh, core dimer inh) | A3G conf 53 | UDG A3G counter inactive
Cn1c(CSCCOc2ccccc2)n[nH]c1=S	APOBEC3G inh 41 | A3G conf inactive
CCc1n[nH]c(=S)n1/N=C/c1ccc(N(CC)CC)cc1	APOBEC3G inh 46.5 | A3G conf 48.5 | UDG A3G counter inactive
CCCN(CC(=O)Nc1ccccc1C)C(=O)Cc1coc2cc(C)ccc12	none
CCC(=O)N1CCc2cc(S(=O)(=O)N3CCN(c4cc(Cl)ccc4C)CC3)ccc21	APOBEC3G inh 58 | A3G conf inactive | UDG A3G counter inactive
COc1cc(CNCCNC(=O)c2nonc2N)ccc1OCc1ccc(Cl)cc1	APOBEC3G inh 78.9 | A3G conf inactive | UDG A3G counter inactive
CC1=NN(c2nc(N)nc(/C(C#N)=C/c3ccc([N+](=O)[O-])o3)n2)C(C)(C)C1	none (no result: A3A deaminase, APOBEC3G inh, HCV NS3 hel inh, core dimer inh)
S=c1[nH]nc(-c2ccco2)n1/N=C/c1ccc(Cl)c(Cl)c1	APOBEC3G inh 44, PRMT1 FP inh 22 | A3G conf inactive | UDG A3G counter inactive
Cc1ccsc1/C=N/n1c(-c2ccncc2)n[nH]c1=S	APOBEC3G inh 52 | A3G conf 75 | UDG A3G counter inactive
Cc1cc(Br)ccc1NC(=O)CN(C)C(=O)c1ccc(-n2cncn2)c([N+](=O)[O-])c1	none (no result: HCV NS3 hel inh, core dimer inh)
COc1cc(NC(=O)CCc2c(C)noc2C)c(C(=O)O)cc1OC	none (no result: A3A deaminase, APOBEC3G inh, HCV NS3 hel inh, core dimer inh)
COc1ccc(N2CCN(C(CNC(=O)C(=O)NCc3cccnc3)c3ccco3)CC2)cc1 (centres undefined)	none
O=C(CCC(=O)OCC(=O)c1ccc(-c2ccccc2)cc1)Nc1cccc2cccnc12	none
NNc1ncnc2scc(-c3ccc(Cl)cc3)c12	none
COc1ccc(N=c2ssnc2Cl)cc1	APOBEC3G inh 70 (no result: PRMT1 FP inh) | A3G conf 79 | UDG A3G counter inactive
Fc1cccc(-c2n[nH]c(=S)n2-c2ccccc2)c1	APOBEC3G inh 41 | A3G conf 86 | UDG A3G counter inactive
Nc1cc2c3c(cccc3c1)C(=O)N(CCN1CCCC1)C2=O	none (no result: A3A deaminase, APOBEC3G inh)
O=C(NCc1cccnc1)C(=O)NCC(c1ccco1)N1CCN(c2ccc(F)cc2)CC1 (centres undefined)	APOBEC3G inh 42 | A3G conf inactive | UDG A3G counter inactive
O=C(CN1CCN(C(=O)CN2C(=O)NC3(CCCC3)C2=O)CC1)Nc1cccc(F)c1	none (no result: HCV NS3 hel inh, core dimer inh)
O=c1cc(CN2CCN(c3ccc(O)cc3)CC2)nc2scc(-c3ccccc3)n12	APOBEC3G inh 73 | A3G conf inactive
CN(CC(=O)Nc1n[nH]c(=S)s1)S(=O)(=O)c1cccc2cccnc12	APOBEC3G inh 75.4 | A3G conf 95.1 | UDG A3G counter inactive
CCc1ccccc1NC(=O)C1CCN(S(C)(=O)=O)CC1	none (no result: HCV NS3 hel inh)
O=C(CCC(=O)OCC(=O)c1ccc(Cl)cc1Cl)Nc1cccc2cccnc12	APOBEC3G inh 54.1 | A3G conf inactive | UDG A3G counter inactive
CCOC(=O)c1ccc(-n2c(=S)sc3c(=O)[nH]c(C)nc32)cc1	APOBEC3G inh 56 (no result: PRMT1 FP inh) | A3G conf 40 | UDG A3G counter inactive
Cc1cc(NC(=O)Nc2ccccc2)n(C(C)(C)C)n1	APOBEC3G inh 60.5 | A3G conf inactive
CCN1C(=O)[C@H]2[C@@H](c3ccc(-c4ccc(F)cc4)cc3)N3CCCC[C@@]3(C(=O)OC)[C@H]2C1=O	none (no result: HCV NS3 hel inh)
Cc1cc(C)n2nc(C(=O)OCC(=O)NCc3ccc(F)cc3)nc2n1	none (no result: HCV NS3 hel inh, core dimer inh)
c1csc(-c2nn3c(Cn4cnc5ccccc54)nnc3s2)c1	APOBEC3G inh 52.6 | A3G conf 37.7 | UDG A3G counter inactive
CCOc1ccc(C(=O)NCc2ccco2)cc1Cl	none
CCNC(=O)C1(C)CCN(C(=O)c2ccc(F)cc2Cl)C1 (centres undefined)	none (no result: A3A deaminase, APOBEC3G inh, HCV NS3 hel inh, core dimer inh)
O=C(Nc1ccccc1)c1cn(CCBr)cn1	none (no result: HCV NS3 hel inh)
S=c1[nH]nc(COc2ccccc2)n1/N=C/c1ccccn1	APOBEC3G inh 54.9 | A3G conf 85.9 | UDG A3G counter inactive
